Measured values from ChEMBL document CHEMBL1143438, “N-Glycine-sulfonamides as potent dual orexin 1/orexin 2 receptor antagonists” (Bioorg Med Chem Lett, 2008).
Activity calls are given as the source filed them. The calls are words filed in the database; no cut-off is given here.

Key:
[1] = target: T1, Orexin/Hypocretin receptor type 1 (Homo sapiens, UniProt O43613); assay: Inhibition of human OX1 receptor expressed in CHO cells assessed as […] calcium mobilization by FLIPR assay; assay type: functional, cell-based
T1 sequence (O43613 whole entry): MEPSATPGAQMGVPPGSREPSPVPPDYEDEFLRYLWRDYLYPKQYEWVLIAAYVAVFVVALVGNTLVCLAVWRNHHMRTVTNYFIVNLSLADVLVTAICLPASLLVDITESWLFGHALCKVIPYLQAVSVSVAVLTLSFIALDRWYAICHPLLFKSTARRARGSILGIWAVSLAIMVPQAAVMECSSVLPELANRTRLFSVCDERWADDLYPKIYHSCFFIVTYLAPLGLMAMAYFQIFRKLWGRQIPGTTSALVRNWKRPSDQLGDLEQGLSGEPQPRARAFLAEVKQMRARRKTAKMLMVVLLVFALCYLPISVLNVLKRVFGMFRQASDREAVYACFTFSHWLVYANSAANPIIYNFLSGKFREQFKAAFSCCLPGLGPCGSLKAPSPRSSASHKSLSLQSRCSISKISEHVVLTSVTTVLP
How it was run: (§1)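 CHO cells expressing human OX1 or OX2 receptor, loaded with fluo-3 AM at 37 °C in 5% CO2, then washed. Antagonist added at varying concentrations before orexin A; intracellular Ca2+ rise read as fluorescence change by FLIPR. IC50 taken as concentration inhibiting 50% of agonist response.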

[2] = target: T2, Orexin receptor type 2 (Homo sapiens, UniProt O43614); assay: Inhibition of human OX2 receptor expressed in CHO cells assessed as […] calcium mobilization by FLIPR assay; assay type: functional, cell-based; how it was run: as §1
T2 sequence (O43614 whole entry): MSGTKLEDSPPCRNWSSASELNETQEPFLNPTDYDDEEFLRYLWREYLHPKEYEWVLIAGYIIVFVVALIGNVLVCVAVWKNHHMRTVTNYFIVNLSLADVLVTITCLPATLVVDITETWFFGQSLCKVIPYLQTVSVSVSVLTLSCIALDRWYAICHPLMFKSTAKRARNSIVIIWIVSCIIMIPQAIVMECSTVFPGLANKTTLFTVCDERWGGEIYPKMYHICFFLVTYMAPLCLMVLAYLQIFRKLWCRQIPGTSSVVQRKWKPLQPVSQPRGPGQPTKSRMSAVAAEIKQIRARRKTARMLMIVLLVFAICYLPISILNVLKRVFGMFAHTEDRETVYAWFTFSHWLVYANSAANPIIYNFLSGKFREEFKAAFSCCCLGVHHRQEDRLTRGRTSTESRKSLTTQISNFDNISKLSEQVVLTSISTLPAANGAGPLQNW

[3] = Half life in Wistar rat at 1 mg/kg, iv; assay type: ADME, organism-based; parameters: dose 1 mg/kg, route intravenous; settings: in vivo
How it was run: (§2)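 Male Wistar rats on 12-h light/dark cycle; single iv dose 1 mg/kg in 5%/95% (v/v) DMSO : 30/70 hydroxypropyl-β-cyclodextrin/sterile water; one or two animals. Serial blood drawn into Na-EDTA tubes at various time-points, centrifuged to plasma; parameters (clearance mL/min kg, Vss L/kg) derived from plasma concentration–time profiles.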

[4] = AUC in Wistar rat at 1 mg/kg, iv; assay type: ADME, organism-based; parameters: dose 1 mg/kg, route intravenous; settings: plasma; how it was run: as §2
[5] = Clearance in Wistar rat plasma at 1 mg/kg, iv; assay type: ADME, organism-based; parameters: dose 1 mg/kg, route intravenous; how it was run: as §2
[6] = Volume of distribution at steady state in Wistar rat at 1 mg/kg, iv; assay type: ADME, organism-based; parameters: dose 1 mg/kg, route intravenous; settings: in vivo, read-out: Vdss; how it was run: as §2
[7] = Cmax in Wistar rat at 10 mg/kg, po; assay type: ADME, organism-based; parameters: dose 10 mg/kg, route oral; settings: in vivo
How it was run: (§3)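 Oral dosing of male Wistar rats at 10 mg/kg formulated in 100% PEG-400, three animals. Serial blood collected into Na-EDTA at various times, spun to plasma. Cmax (ng/mL), Tmax (h), AUC (ng h/mL) from plasma concentration–time curve; F as percent of dose.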

[8] = AUC in Wistar rat at 10 mg/kg, po; assay type: ADME, organism-based; parameters: dose 10 mg/kg, route oral; settings: plasma; how it was run: as §3
[9] = Tmax in Wistar rat at 10 mg/kg, po; assay type: ADME, organism-based; parameters: dose 10 mg/kg, route oral; settings: in vivo; how it was run: as §3
[10] = Oral bioavailability in Wistar rat at 10 mg/kg; assay type: ADME, organism-based; settings: in vivo; how it was run: as §3
[11] = tested on: Rattus norvegicus; assay: Effect on behavioral activity in po dosed Wistar rat assessed as change in time spent on non-rapid eye movement sleep in dark; assay type: functional, organism-based
How it was run: (§4)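 Freely moving adult male Wistar rats with radiotelemetric probes recording EEG, EMG, locomotor activity and body temperature in home cage; oral dosing in 100% PEG-400 at start of dark phase (100, 300 mg/kg). Home cage activity, active wake, non-REM and REM time integrated over 12-h night. Groups of 7–8, crossover, ≥4-day washout; mean ± SEM, one-way ANOVA with Bonferroni post hoc.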

[12] = tested on: Rattus norvegicus; assay: Effect on behavioral activity in po dosed Wistar rat assessed as change in time spent on rapid eye movement sleep in dark; assay type: functional, organism-based; how it was run: as §4
[13] = tested on: Rattus norvegicus; assay: Effect on behavioral activity in po dosed Wistar rat assessed as change in time spent active wake in dark; assay type: functional, organism-based; how it was run: as §4
[14] = tested on: Rattus norvegicus; assay: Effect on behavioral activity in po dosed Wistar rat assessed as decrease in home cage activity in dark; assay type: functional, organism-based; how it was run: as §4
[15] = tested on: Rattus norvegicus; assay: Effect on behavioral activity in po dosed Wistar rat assessed as increase in time spent on non-rapid eye movement sleep after 12 hrs in dark; assay type: functional, organism-based; how it was run: as §4
[16] = tested on: Rattus norvegicus; assay: Effect on behavioral activity in po dosed Wistar rat assessed as increase in time spent on rapid eye movement sleep after 12 hrs in dark; assay type: functional, organism-based; how it was run: as §4
[17] = tested on: Rattus norvegicus; assay: Drug level in Wistar rat brain at 100 mg/kg, po; assay type: ADME, organism-based; parameters: dose 100 mg/kg, route oral; settings: in vivo
How it was run: (§5)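 Male Wistar rats given 100 mg/kg po; plasma, CSF and brain sampled 1 and 3 h post-dose from same animal (±5 min). Blood from vena cava caudalis into EDTA; CSF from cisterna magna avoiding blood; brain taken after cardiac perfusion with 10 mL 0.9% NaCl, homogenized in 1 volume cold phosphate buffer pH 7.4; total brain concentration in ng/g.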

[18] = Drug level in Wistar rat brain at 100 mg/kg, po after 3 hrs; assay type: ADME, organism-based; parameters: dose 100 mg/kg, route oral; settings: read-out: Drug uptake; how it was run: as §5
[19] = tested on: Rattus norvegicus; assay: Effect on behavioral activity in Wistar rat assessed as increase in time spent on non-rapid eye movement sleep at 300 mg/kg, po after 12 hrs; assay type: functional; how it was run: as §4
[20] = tested on: Rattus norvegicus; assay: Effect on behavioral activity in Wistar rat assessed as increase in time spent on rapid eye movement sleep at 300 mg/kg, po after 12 hrs; assay type: functional; how it was run: as §4

With CCc1ccc(S(=O)(=O)N(CC(=O)N(CC)CC)c2ccc(C)cc2)cc1 the IC50 [1] was > 10000 nM and the IC50 [2] was 89 nM.
Molecule CCN(C(=O)CN(c1cc(N(C)C)ccc1Cl)S(=O)(=O)c1ccc(OC)c(OC)c1)c1ccn(C)n1 has an IC50 [1] of 12 nM, an IC50 [2] of 7 nM and a half-life [3] of 54 min. The AUC [4] was 1230 ng·h/mL, the clearance [5] was 14 mL/min/kg and the Vd [6] was 1 L/kg. It also gave a Cmax [7] of 858 ng/mL, an AUC [8] of 5660 ng·h/mL and a Tmax [9] of 240 min. For the same molecule, the bioavailability [10] was 46%.
In the case of CCN(CC)C(=O)CN(c1ccc(C)cc1)S(=O)(=O)c1cccc(Cl)c1, the IC50 [1] is reported as > 10000 nM and the IC50 [2] is reported as 139 nM.
With CCN(CC)C(=O)CN(c1ccc(C)cc1)S(=O)(=O)c1ccccc1F the IC50 [1] was > 10000 nM and the IC50 [2] was 3370 nM.
Work on CCN(CC)C(=O)CN(c1cc(N(C)CC)ccc1Cl)S(=O)(=O)c1ccc(OC)c(OC)c1 yielded an IC50 [1] of 1370 nM and an IC50 [2] of 433 nM.
For CCN(CC)C(=O)CN(c1cc(N(C)C)ccc1OC)S(=O)(=O)c1ccc(OC)c(OC)c1, the IC50 [1] was > 10000 nM and the IC50 [2] was 239 nM.
CCN(C(=O)CN(c1cc(N(C)C)ccc1Cl)S(=O)(=O)c1ccc(OC)c(OC)c1)c1cccc(C)n1 gave an IC50 [1] of 17 nM, an IC50 [2] of 5 nM and a half-life [3] of 30 min. It also gave an AUC [4] of 434 ng·h/mL, a clearance [5] of 38 mL/min/kg and a Vd [6] of 1.7 L/kg. The Cmax [7] was 582 ng/mL, the AUC [8] was 2290 ng·h/mL and the Tmax [9] was 30 min. The bioavailability [10] was 35%, the Activity [11] was “Active” and the Activity [12] was “Active”. The Activity [13] was “Active”, the Activity [14] was “Dose-dependent effect” and the Activity [15] was “Dose-dependent effect”. For the same molecule, the Activity [16] was “Dose-dependent effect”, the Drug uptake [17] was 10 ng/g and the concentration at 3 h [18] was 66 ng/g. It also gave an Activity [19] of 83% and an Activity [20] of 17%.
In the case of CCN(CC)C(=O)CN(c1cccc(N(C)C)c1C#N)S(=O)(=O)c1ccc(OC)c(OC)c1, the IC50 [1] is reported as > 10000 nM and the IC50 [2] is reported as 110 nM.
With CCN(CC)C(=O)CN(c1cc(-n2cccc2)ccc1Cl)S(=O)(=O)c1ccc(OC)c(OC)c1 the IC50 [1] was 1710 nM and the IC50 [2] was 1160 nM.
For CCN(CC)C(=O)CN(c1cc(C)ccc1Cl)S(=O)(=O)c1ccc(OC)c(OC)c1, the IC50 [1] was 1110 nM and the IC50 [2] was 8 nM.
CCN(C(=O)CN(c1cc(N(C)C)ccc1Cl)S(=O)(=O)c1ccc(OC)c(OC)c1)c1cc(C)n(C)n1 gave an IC50 [1] of 6 nM, an IC50 [2] of 4 nM and a half-life [3] of 48 min. For the same molecule, the AUC [4] was 1140 ng·h/mL, the clearance [5] was 15 mL/min/kg and the Vd [6] was 0.7 L/kg. It also gave a Cmax [7] of 872 ng/mL, an AUC [8] of 4570 ng·h/mL and a Tmax [9] of 30 min. It also gave a bioavailability [10] of 40% and a Drug uptake [17] of 10 ng/g.
For CCN(CC)C(=O)CN(c1ccc(C)cc1)S(=O)(=O)c1ccc(Br)cc1, the IC50 [1] was > 10000 nM and the IC50 [2] was 142 nM.
CCN(C(=O)CN(c1cc2c(C)nsc2cc1Cl)S(=O)(=O)c1ccc(OC)c(OC)c1)c1cccc(C)n1 showed an IC50 [1] of 8 nM, an IC50 [2] of 7 nM and a half-life [3] of 48 min. It also gave an AUC [4] of 536 ng·h/mL, a clearance [5] of 32 mL/min/kg and a Vd [6] of 1.5 L/kg. The Cmax [7] was 40 ng/mL, the AUC [8] was 121 ng·h/mL and the Tmax [9] was 30 min. For the same molecule, the bioavailability [10] was 2%.
For CCN(CC)C(=O)CN(c1cc(N(C)C)ccc1Cl)S(=O)(=O)c1ccc(OC)c(OC)c1, the IC50 [1] was 119 nM and the IC50 [2] was 5 nM.
With CCN(CC)C(=O)CN(c1ccc(Cl)c(N(C)C)c1)S(=O)(=O)c1ccc(OC)c(OC)c1 the IC50 [1] was > 10000 nM and the IC50 [2] was 789 nM.
For CCN(CC)C(=O)CN(c1cc(N(CC)CC)ccc1Cl)S(=O)(=O)c1ccc(OC)c(OC)c1, the IC50 [1] was > 10000 nM and the IC50 [2] was 2410 nM.
For CCN(CC)C(=O)CN(c1ccc(C)cc1)S(=O)(=O)c1ccc(C#N)cc1, the IC50 [1] was > 10000 nM and the IC50 [2] was 1190 nM.
In the case of CCN(CC)C(=O)CN(c1ccc(C)cc1)S(=O)(=O)c1cccc(C)c1, the IC50 [1] is reported as > 10000 nM and the IC50 [2] is reported as 60 nM.
